Laboratory results: ChEMBL document CHEMBL1649324, “In vitro activity of tebipenem, a new oral carbapenem antibiotic, against beta-lactamase-nonproducing, ampicillin-resistant Haemophilus influenzae” (2010)
≈ marks a conversion by molar mass, not a printed value.

What was measured:
Assay type in all cases: functional
Haemophilus influenzae [1] = test: Antimicrobial activity against gBLNAS Haemophilus influenzae by agar dilution method
Summary of the method: (§1)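 Agar dilution on Mueller-Hinton agar with 0.5% yeast extract, 2% defibrinated heat-treated horse blood and 15 μg/ml β-NAD+. Plates were incubated 20 h at 37°C in 5% CO2, and the MIC was read. Clinical pediatric isolates (2005–2008) were assigned to genetic resistance classes by PCR.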

Haemophilus influenzae [2] = test: Antimicrobial activity against gBLNAR Haemophilus influenzae by agar dilution method
Summary of the method: (§2)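 Agar dilution MICs on Mueller-Hinton agar with 0.5% yeast extract, 2% defibrinated heat-treated horse blood and 15 μg/ml β-NAD+. Plates read after 20 h at 37°C in 5% CO2. Paediatric clinical isolates (2005–2008) assigned to genetic β-lactam resistance class by PCR. Values are MIC range, MIC50 and MIC90 per class.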

Haemophilus influenzae [3] = test: Antimicrobial activity against gLow-BLNAR Haemophilus influenzae by agar dilution method; summary of the method: as §1
Haemophilus influenzae [4] = test: Antimicrobial activity against gBLPAR-TEM1 Haemophilus influenzae by agar dilution method; summary of the method: as §2
Haemophilus influenzae [5] = test: Antimicrobial activity against gBLPACR-2 Haemophilus influenzae by agar dilution method; summary of the method: as §2
Haemophilus influenzae [6] = test: Antimicrobial activity against gBLPACR-1 Haemophilus influenzae by agar dilution method; summary of the method: as §1
Haemophilus influenzae [7] = test: Bactericidal activity against gBLNAR Haemophilus influenzae JPH002 assessed as reduction in bacterial load at MIC after 4 hrs by time-kill analysis in presence of 10% human serum
Summary of the method: (§3)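 Colonies precultured on chocolate agar were suspended in MH broth to 0.5 McFarland, diluted 10-fold in MH broth with yeast extract, horse blood and β-NAD+, then grown 120 min at 37°C. 500 μl was inoculated into 9.5 ml of the same supplemented broth containing drug at the MIC or 2× MIC, with or without 10% fresh human serum. Tubes were incubated static and viable counts sampled at set intervals.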

Haemophilus influenzae [8] = test: Bactericidal activity against gBLNAR Haemophilus influenzae JPH002 assessed as reduction in bacterial load at MIC after 6 hrs by time-kill analysis; summary of the method: as §3
Haemophilus influenzae [9] = test: Bactericidal activity against gBLNAR Haemophilus influenzae JPH1306 assessed as reduction in bacterial load at MIC after 4 hrs by time-kill analysis; summary of the method: as §3
Haemophilus influenzae [10] = test: Bactericidal activity against gBLNAR Haemophilus influenzae JPH1306 assessed as reduction in bacterial load at MIC after 4 hrs by time-kill analysis in presence of 10% human serum; summary of the method: as §3
Haemophilus influenzae [11] = test: Bactericidal activity against gBLNAR Haemophilus influenzae JPH1306 assessed as reduction in bacterial load at MIC after 6 hrs by time-kill analysis; summary of the method: as §3
Haemophilus influenzae [12] = test: Bactericidal activity against gBLNAR Haemophilus influenzae JPH002 assessed as reduction in bacterial load at MIC after 4 hrs by time-kill analysis; summary of the method: as §3
Haemophilus influenzae [13] = test: Bactericidal activity against gBLNAR Haemophilus influenzae JPH002 assessed as reduction in bacterial load at MIC after 2 hrs by time-kill analysis in presence of 10% human serum; summary of the method: as §3
Haemophilus influenzae [14] = test: Bactericidal activity against gBLNAR Haemophilus influenzae JPH002 assessed as reduction in bacterial load at MIC after 6 hrs by time-kill analysis in presence of 10% human serum; summary of the method: as §3
Haemophilus influenzae [15] = test: Bactericidal activity against gBLNAR Haemophilus influenzae JPH1306 assessed as reduction in bacterial load at MIC after 6 hrs by time-kill analysis in presence of 10% human serum; summary of the method: as §3
Haemophilus influenzae [16] = test: Bactericidal activity against gBLNAR Haemophilus influenzae JPH1306 assessed as reduction in bacterial load at MIC after 2 hrs by time-kill analysis in presence of 10% human serum; summary of the method: as §3

Row | Structure (SMILES) | MIC50 (Haemophilus influenzae [1]) | MIC90 (Haemophilus influenzae [1]) | MIC50 (Haemophilus influenzae [2]) | MIC90 (Haemophilus influenzae [2]) | MIC50 (Haemophilus influenzae [3]) | MIC90 (Haemophilus influenzae [3]) | MIC (Haemophilus influenzae [4]) | MIC (Haemophilus influenzae [5]) | MIC (Haemophilus influenzae [6]) | MIC (Haemophilus influenzae [3]) | log10cfu (Haemophilus influenzae [7]) | log10cfu (Haemophilus influenzae [8]) | log10cfu (Haemophilus influenzae [9]) | log10cfu (Haemophilus influenzae [10]) | log10cfu (Haemophilus influenzae [11]) | log10cfu (Haemophilus influenzae [12]) | log10cfu (Haemophilus influenzae [13]) | log10cfu (Haemophilus influenzae [14]) | log10cfu (Haemophilus influenzae [15]) | log10cfu (Haemophilus influenzae [16])
1 | CC1(C)S[C@@H]2[C@H](NC(=O)[C@H](N)c3ccc(O)cc3)C(=O)N2[C@H]1C(=O)O [AMOXICILLIN] | 0.5 µg/mL (≈ 1.37 µM) | 0.5 µg/mL (≈ 1.37 µM) | 8 µg/mL (≈ 21.9 µM) | 32 µg/mL (≈ 87.6 µM) | 2 µg/mL (≈ 5.47 µM) | 4 µg/mL (≈ 10.9 µM) | 8 µg/mL (≈ 21.9 µM) | 2 µg/mL (≈ 5.47 µM) | 8 µg/mL (≈ 21.9 µM) | – | – | – | – | – | – | – | – | – | – | –
2 | CC1(C)S[C@@H]2[C@H](NC(=O)[C@H](N)c3ccccc3)C(=O)N2[C@H]1C(=O)O [AMPICILLIN] | 0.25 µg/mL (≈ 0.715 µM) | 0.5 µg/mL (≈ 1.43 µM) | 2 µg/mL (≈ 5.72 µM) | 8 µg/mL (≈ 22.9 µM) | 1 µg/mL (≈ 2.86 µM) | 1 µg/mL (≈ 2.86 µM) | 8 µg/mL (≈ 22.9 µM) | 2 µg/mL (≈ 5.72 µM) | 8 µg/mL (≈ 22.9 µM) | – | – | – | – | – | – | – | – | – | – | –
3 | CC[C@H]1OC(=O)[C@H](C)[C@@H](O[C@H]2C[C@@](C)(OC)[C@@H](O)[C@H](C)O2)[C@H](C)[C@@H](O[C@@H]2O[C@H](C)C[C@H](N(C)C)[C@H]2O)[C@](C)(O)C[C@@H](C)CN(C)[C@H](C)[C@@H](O)[C@]1(C)O [AZITHROMYCIN] | 2 µg/mL (≈ 2.67 µM) | 4 µg/mL (≈ 5.34 µM) | 2 µg/mL (≈ 2.67 µM) | 4 µg/mL (≈ 5.34 µM) | 2 µg/mL (≈ 2.67 µM) | 2 µg/mL (≈ 2.67 µM) | 1 µg/mL (≈ 1.34 µM) | 2 µg/mL (≈ 2.67 µM) | 2 µg/mL (≈ 2.67 µM) | – | – | – | – | – | – | – | – | – | – | –
4 | C=CC1=C(C(=O)O)N2C(=O)[C@@H](NC(=O)/C(=N\O)c3csc(N)n3)[C@H]2SC1 [CEFDINIR] | 0.25 µg/mL (≈ 0.632 µM) | 0.5 µg/mL (≈ 1.26 µM) | 8 µg/mL (≈ 20.2 µM) | 32 µg/mL (≈ 80.9 µM) | 0.5 µg/mL (≈ 1.26 µM) | 2 µg/mL (≈ 5.06 µM) | 0.25 µg/mL (≈ 0.632 µM) | 8 µg/mL (≈ 20.2 µM) | 1 µg/mL (≈ 2.53 µM) | 0.5 µg/mL (≈ 1.26 µM) | – | – | – | – | – | – | – | – | – | –
5 | CO/N=C(\C(=O)N[C@@H]1C(=O)N2C(C(=O)O)=C(COC(C)=O)CS[C@H]12)c1csc(N)n1 [CEFOTAXIME] | 0.016 µg/mL (≈ 0.0351 µM) | 0.031 µg/mL (≈ 0.0681 µM) | 0.5 µg/mL (≈ 1.1 µM) | 1 µg/mL (≈ 2.2 µM) | 0.031 µg/mL (≈ 0.0681 µM) | 0.12 µg/mL (≈ 0.263 µM) | 0.008 µg/mL (≈ 0.0176 µM) | 0.25 µg/mL (≈ 0.549 µM) | 0.031 µg/mL (≈ 0.0681 µM) | – | – | – | – | – | – | – | – | – | – | –
6 | CC[C@H]1OC(=O)[C@H](C)[C@@H](O[C@H]2C[C@@](C)(OC)[C@@H](O)[C@H](C)O2)[C@H](C)[C@@H](O[C@@H]2O[C@H](C)C[C@H](N(C)C)[C@H]2O)[C@](C)(OC)C[C@@H](C)C(=O)[C@H](C)[C@@H](O)[C@]1(C)O [CLARITHROMYCIN] | 8 µg/mL (≈ 10.7 µM) | 16 µg/mL (≈ 21.4 µM) | 8 µg/mL (≈ 10.7 µM) | 16 µg/mL (≈ 21.4 µM) | 8 µg/mL (≈ 10.7 µM) | 16 µg/mL (≈ 21.4 µM) | 8 µg/mL (≈ 10.7 µM) | 8 µg/mL (≈ 10.7 µM) | 8 µg/mL (≈ 10.7 µM) | – | – | – | – | – | – | – | – | – | – | –
7 | C[C@@H](O)[C@H]1C(=O)N2C(C(=O)O)=C(S[C@@H]3CN[C@H](C(=O)N(C)C)C3)[C@H](C)[C@H]12 [MEROPENEM] | 0.063 µg/mL (≈ 0.164 µM) | 0.12 µg/mL (≈ 0.313 µM) | 0.25 µg/mL (≈ 0.652 µM) | 0.5 µg/mL (≈ 1.3 µM) | 0.12 µg/mL (≈ 0.313 µM) | 0.25 µg/mL (≈ 0.652 µM) | 0.031 µg/mL (≈ 0.0808 µM) | 0.063 µg/mL (≈ 0.164 µM) | 0.063 µg/mL (≈ 0.164 µM) | – | – | – | – | – | – | – | – | – | – | –
8 | C[C@@H](O)[C@H]1C(=O)N2C(C(=O)O)=C(SC3CN(C4=NCCS4)C3)[C@H](C)[C@H]12 [TEBIPENEM] | 0.063 µg/mL (≈ 0.164 µM) | 0.12 µg/mL (≈ 0.313 µM) | 0.25 µg/mL (≈ 0.652 µM) | 1 µg/mL (≈ 2.61 µM) | 0.25 µg/mL (≈ 0.652 µM) | 0.5 µg/mL (≈ 1.3 µM) | 0.063 µg/mL (≈ 0.164 µM) | 0.25 µg/mL (≈ 0.652 µM) | 0.12 µg/mL (≈ 0.313 µM) | – | 3 | 3 | 3 | 3 | 3 | 3 | 3 | 3 | 3 | 3
